Results published in ChEMBL document CHEMBL3526048, “In vitro metabolism of rivoglitazone, a novel peroxisome proliferator-activated receptor γ agonist, in rat, monkey, and human liver microsomes and freshly isolated hepatocytes” (Drug Metab Dispos, 2011).

Key:
[1] = biological target: T1, UDP-glucuronosyltransferase 1A3 (Homo sapiens, UniProt P35503); test: Activity of human UGT1A3 expressed in microsomes isolated from baculovirus infected insect cell assessed as enzyme-mediated compound formation treated with [14C]-rivoglitazone at 20 uM after 4 hrs by radio-HPLC/LC-MS/MS analysis in presence of UDPGA, UDPGA/SAM
T1 sequence (P35503 whole entry): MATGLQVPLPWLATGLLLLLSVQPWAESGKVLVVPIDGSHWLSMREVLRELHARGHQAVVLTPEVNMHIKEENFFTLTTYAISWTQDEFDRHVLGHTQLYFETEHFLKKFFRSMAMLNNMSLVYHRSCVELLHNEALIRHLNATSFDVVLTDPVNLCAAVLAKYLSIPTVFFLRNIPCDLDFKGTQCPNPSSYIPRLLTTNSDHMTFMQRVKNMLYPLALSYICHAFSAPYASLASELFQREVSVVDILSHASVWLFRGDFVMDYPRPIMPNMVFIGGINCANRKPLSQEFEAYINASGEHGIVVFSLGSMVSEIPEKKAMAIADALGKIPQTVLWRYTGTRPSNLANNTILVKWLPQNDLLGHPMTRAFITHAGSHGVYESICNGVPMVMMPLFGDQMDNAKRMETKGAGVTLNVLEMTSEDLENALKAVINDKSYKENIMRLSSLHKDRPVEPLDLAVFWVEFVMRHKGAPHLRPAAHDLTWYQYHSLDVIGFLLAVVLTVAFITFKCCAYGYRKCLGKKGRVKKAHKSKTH

[2] = biological target: T2, UDP-glucuronosyltransferase 1A10 (Homo sapiens, UniProt Q9HAW8); test: Activity of human UGT1A10 expressed in microsomes isolated from baculovirus infected insect cell assessed as enzyme-mediated (2S,3S,4S,5R,6R)-3,4,5-trihydroxy-6-(5-(4-((6-methoxy-1-methyl-1H-benzo[d]imidazol-2-yl)methoxy)benzyl)-2,4-dioxothiazolidin-3-yl)tetrahydro-2H-pyran-2-carboxylic acid formation at 20 uM after 4 hrs by radio-HPLC/LC-MS/MS analysis in presence of UDPGA; type: ADME
T2 sequence (Q9HAW8 whole entry): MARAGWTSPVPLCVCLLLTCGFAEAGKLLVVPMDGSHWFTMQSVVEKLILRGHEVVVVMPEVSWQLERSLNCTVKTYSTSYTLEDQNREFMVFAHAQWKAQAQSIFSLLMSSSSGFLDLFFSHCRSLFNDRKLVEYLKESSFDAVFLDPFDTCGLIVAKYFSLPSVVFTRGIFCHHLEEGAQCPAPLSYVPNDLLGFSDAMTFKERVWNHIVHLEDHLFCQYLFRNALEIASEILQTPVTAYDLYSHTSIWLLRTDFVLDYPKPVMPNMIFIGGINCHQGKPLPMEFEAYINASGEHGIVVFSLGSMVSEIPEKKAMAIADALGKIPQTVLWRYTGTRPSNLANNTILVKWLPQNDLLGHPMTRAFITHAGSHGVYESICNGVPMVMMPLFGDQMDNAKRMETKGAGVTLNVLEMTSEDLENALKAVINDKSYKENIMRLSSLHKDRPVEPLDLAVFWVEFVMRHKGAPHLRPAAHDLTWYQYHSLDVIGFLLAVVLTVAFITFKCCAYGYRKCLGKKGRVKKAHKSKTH
In short: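 Alamethicin (50 μg/mg protein, 15 min on ice) pretreated expressed human UGT microsomes (1 mg/ml protein) from baculovirus-infected insect cells. Incubation with [¹⁴C]rivoglitazone (20 μM) in 100 mM Tris-HCl (pH 7.5) with 10 mM MgCl₂, started by 5 mM UDPGA, 4 h at 37°C with shaking. UGT insect-cell control supersomes were run alongside. Acetonitrile stop, concentrated supernatant analysed by radio-HPLC, LC-MS and LC-MS/MS.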

[3] = biological target: T1, UDP-glucuronosyltransferase 1A3; test: Activity of human UGT1A3 expressed in microsomes isolated from baculovirus infected insect cell assessed as enzyme-mediated 5-hydroxy-5-(4-((6-methoxy-1-methyl-1H-benzo[d]imidazol-2-yl)methoxy)benzyl)thiazolidine-2,4-dione formation at 20 uM after 4 hrs by radio-HPLC/LC-MS/MS analysis in presence of NADPH-generating system and NADPH-generating system/SAM in presence of UDPGA and UDPGA/SAM; type: ADME
[4] = tested on: Liver microsome; test: Drug metabolism in human liver microsomes assessed as formation of 5-(4-((6-methoxy-1H-benzo[d]imidazol-2-yl)methoxy)benzyl)thiazolidine-2,4-dione at 20 uM after 2 hrs by radio-HPLC/LC-MS/MS analysis in presence of NADPH-generating system and NADPH-generating system/SAM; type: ADME
[5] = biological target: Cytochrome P450 3A5 (Homo sapiens, UniProt P20815); test: Activity of human CYP3A5 expressed in microsomes isolated from baculovirus infected insect cell assessed as enzyme-mediated 2-((4-((2,4-dioxothiazolidin-5-yl)methyl)phenoxy)methyl)-1-methyl-1H-benzo[d]imidazol-6-yl hydrogen sulfate formation at 20 uM after 2 hrs by radio-HPLC/LC-MS/MS analysis; type: ADME
Sequence of Cytochrome P450 3A5 (P20815 whole entry): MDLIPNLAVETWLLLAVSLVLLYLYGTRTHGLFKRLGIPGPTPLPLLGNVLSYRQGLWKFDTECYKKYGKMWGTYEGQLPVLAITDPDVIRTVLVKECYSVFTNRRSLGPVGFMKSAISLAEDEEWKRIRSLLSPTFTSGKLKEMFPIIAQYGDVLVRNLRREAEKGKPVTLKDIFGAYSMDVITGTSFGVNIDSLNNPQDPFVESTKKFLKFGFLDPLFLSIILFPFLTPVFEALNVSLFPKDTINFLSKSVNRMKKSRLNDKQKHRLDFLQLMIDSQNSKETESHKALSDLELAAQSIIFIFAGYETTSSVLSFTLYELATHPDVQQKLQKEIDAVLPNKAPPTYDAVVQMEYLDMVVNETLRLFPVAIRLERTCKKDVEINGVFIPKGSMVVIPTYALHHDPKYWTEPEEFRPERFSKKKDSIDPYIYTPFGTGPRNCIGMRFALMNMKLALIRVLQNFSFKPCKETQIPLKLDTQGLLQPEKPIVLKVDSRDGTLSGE
In short: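 Baculovirus-insect-cell microsomes expressing the human CYP (1 mg/ml protein) were incubated with [14C]rivoglitazone (20 μM) in 50 mM potassium phosphate (pH 7.4) or 100 mM Tris-HCl (pH 7.5) with an NADPH-generating system (2 mM NADP+, 20 mM glucose 6-phosphate, 2 units/ml G6PDH, 10 mM MgCl2) for 2 h at 37°C. Insect-cell control supersomes served as the control. Reactions were stopped with acetonitrile, and the concentrated supernatants were analysed by radio-HPLC, LC-MS and LC-MS/MS.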

[6] = tested on: Plasma; test: Drug metabolism in po dosed monkey plasma assessed as formation of 5-(4-((6-methoxy-1H-benzo[d]imidazol-2-yl)methoxy)benzyl)thiazolidine-2,4-dione; type: ADME, organism-based, Macaca mulatta; conditions: rhesus monkey, in vivo
[7] = biological target: T3, UDP-glucuronosyltransferase 2B7 (Homo sapiens, UniProt P16662); test: Activity of human UGT2B7 expressed in microsomes isolated from baculovirus infected insect cell assessed as enzyme-mediated 5-(4-((6-hydroxy-1-methyl-1H-benzo[d]imidazol-2-yl)methoxy)benzyl)thiazolidine-2,4-dione formation at 20 uM after 4 hrs by radio-HPLC/LC-MS/MS analysis in presence of NADPH-generating system/SAM; type: ADME
T3 sequence (P16662 whole entry): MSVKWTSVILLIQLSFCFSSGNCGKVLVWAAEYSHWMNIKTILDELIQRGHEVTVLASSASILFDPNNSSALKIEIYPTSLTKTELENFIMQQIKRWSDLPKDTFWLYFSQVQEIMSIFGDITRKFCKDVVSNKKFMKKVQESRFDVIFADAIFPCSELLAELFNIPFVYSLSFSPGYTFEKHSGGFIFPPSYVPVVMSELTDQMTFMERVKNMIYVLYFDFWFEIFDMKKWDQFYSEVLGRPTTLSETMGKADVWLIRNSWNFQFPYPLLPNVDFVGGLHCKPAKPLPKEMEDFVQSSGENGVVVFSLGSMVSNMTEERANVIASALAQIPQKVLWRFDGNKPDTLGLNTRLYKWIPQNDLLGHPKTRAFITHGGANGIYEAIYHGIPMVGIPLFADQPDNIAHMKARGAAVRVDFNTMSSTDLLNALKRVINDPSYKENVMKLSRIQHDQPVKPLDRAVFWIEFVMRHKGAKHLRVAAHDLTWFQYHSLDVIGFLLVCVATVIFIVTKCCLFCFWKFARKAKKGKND

Structure (SMILES)	Drug metabolism [1]	Drug metabolism [2]	Drug metabolism [3]	Drug metabolism [4]	Drug metabolism [5]	Drug metabolism [6]	Drug metabolism [7]
COc1ccc2nc(COc3ccc(CC(S)C(=O)O)cc3)n(C)c2c1 (configuration not stated)	metabolite_detected						
COc1ccc2nc(COc3ccc(C[14CH]4SC(=O)NC4=O)cc3)n(C)c2c1.Cl (racemic)		metabolite_not_detected	metabolite_not_detected	metabolite_detected	metabolite_not_detected	metabolite_detected	metabolite_not_detected
